{"source": "ChEMBL document CHEMBL4376826", "about": "(J Med Chem, 2020)", "key": {"[1]": {"target": "Broad substrate specificity ATP-binding cassette transporter ABCG2 (Homo sapiens, UniProt Q9UNQ0)", "sequence (Q9UNQ0 whole entry)": "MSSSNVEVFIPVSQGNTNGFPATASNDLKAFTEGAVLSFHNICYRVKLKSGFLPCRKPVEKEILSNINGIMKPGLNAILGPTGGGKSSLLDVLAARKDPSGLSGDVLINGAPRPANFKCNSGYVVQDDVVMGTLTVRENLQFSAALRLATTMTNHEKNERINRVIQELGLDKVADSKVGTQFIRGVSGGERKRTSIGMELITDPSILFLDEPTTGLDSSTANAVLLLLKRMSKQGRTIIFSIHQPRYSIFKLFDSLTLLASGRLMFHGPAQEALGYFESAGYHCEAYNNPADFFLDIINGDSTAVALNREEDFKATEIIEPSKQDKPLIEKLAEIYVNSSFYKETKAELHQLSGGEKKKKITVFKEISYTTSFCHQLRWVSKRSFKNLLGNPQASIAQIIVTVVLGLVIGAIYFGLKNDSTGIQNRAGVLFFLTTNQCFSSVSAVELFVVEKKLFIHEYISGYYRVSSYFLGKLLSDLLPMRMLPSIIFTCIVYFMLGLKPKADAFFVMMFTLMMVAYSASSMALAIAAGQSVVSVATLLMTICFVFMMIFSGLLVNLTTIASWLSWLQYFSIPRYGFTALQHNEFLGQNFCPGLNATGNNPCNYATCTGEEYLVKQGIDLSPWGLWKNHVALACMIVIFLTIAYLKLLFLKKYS", "assay": "Inhibition of BCRP (unknown origin)", "format": "ADME"}, "[2]": {"target": "Solute carrier organic anion transporter family member 1B1 (Homo sapiens, UniProt Q9Y6L6)", "sequence (Q9Y6L6 whole entry)": "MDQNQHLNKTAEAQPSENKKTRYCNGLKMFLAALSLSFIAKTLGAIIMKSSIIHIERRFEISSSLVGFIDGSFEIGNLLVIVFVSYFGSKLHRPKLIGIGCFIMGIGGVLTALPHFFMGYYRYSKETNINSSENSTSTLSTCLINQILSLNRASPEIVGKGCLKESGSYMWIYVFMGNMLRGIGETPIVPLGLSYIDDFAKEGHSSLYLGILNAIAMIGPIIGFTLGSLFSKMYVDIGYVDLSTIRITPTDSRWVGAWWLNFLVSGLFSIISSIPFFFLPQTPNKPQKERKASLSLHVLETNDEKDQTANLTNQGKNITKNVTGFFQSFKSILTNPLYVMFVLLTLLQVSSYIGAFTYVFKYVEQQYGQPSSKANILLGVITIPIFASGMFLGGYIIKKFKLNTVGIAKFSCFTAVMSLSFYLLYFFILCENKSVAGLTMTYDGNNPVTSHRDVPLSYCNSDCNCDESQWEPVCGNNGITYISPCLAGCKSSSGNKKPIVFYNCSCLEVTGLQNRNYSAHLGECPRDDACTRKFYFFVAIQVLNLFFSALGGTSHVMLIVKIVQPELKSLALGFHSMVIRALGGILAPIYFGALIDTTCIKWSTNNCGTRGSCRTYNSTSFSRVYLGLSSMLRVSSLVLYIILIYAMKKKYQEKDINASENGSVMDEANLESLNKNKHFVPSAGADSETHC", "assay": "Inhibition of OATP1B1 (unknown origin)", "format": "ADME"}, "[3]": {"target": "Solute carrier organic anion transporter family member 1B3 (Homo sapiens, UniProt Q9NPD5)", "sequence (Q9NPD5 whole entry)": "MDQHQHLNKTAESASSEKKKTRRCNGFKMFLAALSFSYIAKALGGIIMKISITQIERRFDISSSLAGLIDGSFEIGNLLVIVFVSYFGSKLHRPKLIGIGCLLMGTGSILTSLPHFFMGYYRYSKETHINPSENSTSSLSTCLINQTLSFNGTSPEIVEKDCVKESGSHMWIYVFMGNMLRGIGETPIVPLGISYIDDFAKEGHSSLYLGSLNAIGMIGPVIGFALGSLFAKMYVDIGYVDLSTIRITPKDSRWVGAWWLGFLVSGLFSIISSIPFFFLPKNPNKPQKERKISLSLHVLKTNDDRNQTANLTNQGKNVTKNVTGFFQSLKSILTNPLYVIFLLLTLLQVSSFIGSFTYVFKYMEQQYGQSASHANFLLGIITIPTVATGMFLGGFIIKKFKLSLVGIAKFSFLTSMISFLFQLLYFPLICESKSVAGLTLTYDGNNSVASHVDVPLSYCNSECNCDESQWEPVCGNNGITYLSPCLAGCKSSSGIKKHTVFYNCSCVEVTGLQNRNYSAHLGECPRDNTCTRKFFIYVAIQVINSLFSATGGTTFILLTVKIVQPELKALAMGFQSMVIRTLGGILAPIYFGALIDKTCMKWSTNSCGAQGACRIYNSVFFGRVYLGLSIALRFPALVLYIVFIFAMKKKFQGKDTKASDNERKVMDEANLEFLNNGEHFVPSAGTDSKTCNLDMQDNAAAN", "assay": "Inhibition of OATP1B3 (unknown origin)", "format": "ADME"}, "[4]": {"assay": "Intrinsic clearance in mouse hepatocytes", "format": "ADME, cell-based, Hepatocyte"}, "[5]": {"assay": "Intrinsic clearance in mouse liver S9 fraction", "format": "ADME, subcellular", "settings": "read-out: CLH; call rule not given here"}, "UGT1A4": {"target": "UGT1A4 (Homo sapiens, UniProt P22310)", "sequence (P22310 whole entry)": "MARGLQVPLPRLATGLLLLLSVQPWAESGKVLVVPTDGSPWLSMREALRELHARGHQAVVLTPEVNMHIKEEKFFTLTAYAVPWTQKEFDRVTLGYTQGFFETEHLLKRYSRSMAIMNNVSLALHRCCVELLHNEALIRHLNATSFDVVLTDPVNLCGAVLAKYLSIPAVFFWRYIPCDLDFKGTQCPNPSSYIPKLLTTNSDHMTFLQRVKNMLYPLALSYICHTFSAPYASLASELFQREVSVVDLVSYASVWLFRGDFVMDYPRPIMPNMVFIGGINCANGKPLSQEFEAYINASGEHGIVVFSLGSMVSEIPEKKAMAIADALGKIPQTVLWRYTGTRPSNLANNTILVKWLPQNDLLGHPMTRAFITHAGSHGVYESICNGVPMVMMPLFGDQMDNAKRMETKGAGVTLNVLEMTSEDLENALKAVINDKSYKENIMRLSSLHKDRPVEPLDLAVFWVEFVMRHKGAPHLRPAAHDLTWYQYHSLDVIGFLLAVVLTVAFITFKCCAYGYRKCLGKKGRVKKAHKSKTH", "assay": "Inhibition of human UGT1A4 assessed as residual enzyme activity at 10 uM relative to control", "format": "ADME", "settings": "read-out: Activity"}, "[6]": {"assay": "Half life in mouse hepatocytes", "format": "ADME, cell-based, Hepatocyte", "how_it_was_run": "(§1)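 Metabolic stability of the dihydrodiols measured in vitro with mouse and human liver S9 fractions and with mouse and human hepatocytes; half-life from substrate depletion.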"}, "[7]": {"assay": "Intrinsic clearance in human hepatocytes", "format": "ADME, cell-based, Hepatocyte"}, "UGT1A3": {"target": "UGT1A3 (Homo sapiens, UniProt P35503)", "sequence (P35503 whole entry)": "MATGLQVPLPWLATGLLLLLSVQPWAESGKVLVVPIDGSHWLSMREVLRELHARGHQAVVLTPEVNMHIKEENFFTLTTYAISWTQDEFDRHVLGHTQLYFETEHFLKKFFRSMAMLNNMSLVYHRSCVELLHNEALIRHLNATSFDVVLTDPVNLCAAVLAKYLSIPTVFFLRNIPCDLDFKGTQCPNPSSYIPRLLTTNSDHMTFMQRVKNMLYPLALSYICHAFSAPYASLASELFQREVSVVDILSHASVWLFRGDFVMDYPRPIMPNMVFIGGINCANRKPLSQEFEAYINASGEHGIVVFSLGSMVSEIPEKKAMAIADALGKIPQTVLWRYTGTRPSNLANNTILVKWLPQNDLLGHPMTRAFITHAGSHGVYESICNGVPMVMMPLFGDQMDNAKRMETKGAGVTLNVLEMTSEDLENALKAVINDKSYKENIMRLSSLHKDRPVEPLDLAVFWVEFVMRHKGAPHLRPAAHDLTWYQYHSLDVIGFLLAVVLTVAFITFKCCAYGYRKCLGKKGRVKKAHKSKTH", "assay": "Inhibition of human UGT1A3 assessed as residual enzyme activity at 10 uM relative to control", "format": "ADME", "settings": "read-out: Activity"}, "[8]": {"assay": "Lipophilicity, logD of the compound at pH 7.4", "format": "physicochemical", "settings": "buffer"}, "[9]": {"assay": "Protein binding in mouse plasma assessed as bound fraction", "format": "ADME, cell-free", "settings": "read-out: PPB (converted)", "how_it_was_run": "(§2)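 Binding measured in 100% plasma; reported as fraction bound.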"}, "[10]": {"assay": "Permeability at pH 7.4 by PAMPA", "format": "ADME", "settings": "read-out: permeability"}, "[11]": {"target": "UDP-glucuronosyltransferase 1A4 (Homo sapiens, UniProt P22310)", "sequence (P22310 whole entry)": "as the sequence (P22310 whole entry) above", "assay": "Drug metabolism assessed as human UGT1A4-mediated metabolism by measuring intrinsic clearance", "format": "ADME", "settings": "recombinant enzyme"}, "[12]": {"assay": "Half life in human liver S9 fraction", "format": "ADME, subcellular", "how_it_was_run": "as §1"}, "[13]": {"assay": "Inhibition of adenosine transporter (unknown origin) at 10 uM", "format": "ADME", "settings": "human"}, "[14]": {"assay": "Protein binding in human plasma assessed as bound fraction", "format": "ADME, cell-free", "settings": "read-out: PPB (converted)", "how_it_was_run": "as §2"}, "[15]": {"assay": "Retention time in human plasma by LC-MS/MS analysis", "format": "ADME, cell-free"}, "[16]": {"assay": "Intrinsic clearance in human liver S9 fraction", "format": "ADME, subcellular", "settings": "read-out: CLH"}, "[17]": {"assay": "Half life in mouse liver S9 fraction", "format": "ADME, subcellular", "how_it_was_run": "as §1"}, "[18]": {"target": "T1, Amine oxidase [flavin-containing] B (Homo sapiens, UniProt P27338)", "T1 sequence (P27338 whole entry)": "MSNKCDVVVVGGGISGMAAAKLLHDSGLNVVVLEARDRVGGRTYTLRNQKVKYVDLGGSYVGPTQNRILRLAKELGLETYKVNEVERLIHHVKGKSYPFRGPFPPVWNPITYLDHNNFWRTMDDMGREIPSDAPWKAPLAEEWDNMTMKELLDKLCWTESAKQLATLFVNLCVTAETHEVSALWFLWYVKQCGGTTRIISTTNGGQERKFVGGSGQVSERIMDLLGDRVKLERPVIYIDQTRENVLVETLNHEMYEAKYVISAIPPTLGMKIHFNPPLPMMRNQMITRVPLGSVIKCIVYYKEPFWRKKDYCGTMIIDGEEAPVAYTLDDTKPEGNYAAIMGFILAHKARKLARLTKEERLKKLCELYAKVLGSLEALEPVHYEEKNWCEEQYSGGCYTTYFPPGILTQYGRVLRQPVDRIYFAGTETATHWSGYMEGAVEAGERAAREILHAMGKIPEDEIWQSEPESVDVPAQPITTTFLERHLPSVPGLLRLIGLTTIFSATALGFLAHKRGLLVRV", "assay": "Inhibition of monoamino oxidase B (unknown origin) at 10 uM"}, "[19]": {"tested_on": "UDP-glucuronosyltransferases (UGTs)", "assay": "Drug metabolism assessed as human UGT-mediated metabolism by measuring intrinsic clearance", "format": "ADME, protein assay"}, "[20]": {"assay": "Retention time in beta-naphthoflavone/phenobarbital-induced rat liver S9 fraction at 100 ug/ml in presence of NADPH by LC-MS/MS analysis", "format": "ADME, subcellular"}, "[21]": {"assay": "Drug level in beta-naphthoflavone/phenobarbital-induced rat liver S9 fraction treated with 100 ug/ml Ezutromid-1 assessed as compound formation in presence of NADPH measured after 4 hrs by UV-Vis spectroscopy", "format": "ADME, subcellular", "settings": "s9, 4 h"}, "[22]": {"assay": "Kinetic aqueous solubility of the compound", "format": "physicochemical", "settings": "buffer; read-out: Kinetic_solubility"}, "[23]": {"assay": "Half life in human hepatocytes", "format": "ADME, cell-based, Hepatocyte", "how_it_was_run": "as §1"}, "UGT1A9": {"target": "UGT1A9 (Homo sapiens, UniProt O60656)", "sequence (O60656 whole entry)": "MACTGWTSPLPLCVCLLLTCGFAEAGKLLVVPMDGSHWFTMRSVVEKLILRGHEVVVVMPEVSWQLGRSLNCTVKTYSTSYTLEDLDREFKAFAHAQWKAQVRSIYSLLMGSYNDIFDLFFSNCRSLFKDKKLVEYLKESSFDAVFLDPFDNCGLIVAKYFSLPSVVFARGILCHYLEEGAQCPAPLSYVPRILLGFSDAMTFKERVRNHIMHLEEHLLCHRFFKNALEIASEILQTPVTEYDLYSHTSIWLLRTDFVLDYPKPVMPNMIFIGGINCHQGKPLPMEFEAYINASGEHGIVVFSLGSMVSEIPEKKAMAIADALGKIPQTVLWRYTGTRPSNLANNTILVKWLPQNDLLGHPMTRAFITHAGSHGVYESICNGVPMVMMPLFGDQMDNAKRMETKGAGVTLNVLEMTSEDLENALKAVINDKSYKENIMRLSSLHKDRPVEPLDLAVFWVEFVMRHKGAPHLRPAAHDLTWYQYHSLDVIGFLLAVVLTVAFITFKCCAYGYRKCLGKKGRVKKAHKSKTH", "assay": "Inhibition of human UGT1A9 assessed as residual enzyme activity at 10 uM relative to control", "format": "ADME", "settings": "read-out: Activity"}}}
{"smiles": "CCS(=O)(=O)c1ccc2oc(-c3ccc4c(c3)[C@@H](O)[C@H](O)C=C4)nc2c1", "values": [{"measurement": "inhibition (INH)", "setting": "[1]", "value": "Active"}, {"measurement": "inhibition (INH)", "setting": "[2]", "value": "Active"}, {"measurement": "inhibition (INH)", "setting": "[3]", "value": "Active"}, {"measurement": "CLH", "setting": "[4]", "value": 5, "unit": "µL/min/mg"}, {"measurement": "microsomal CLint", "setting": "[5]", "value": 13, "unit": "µL/min/mg"}, {"measurement": "activity at 10 µM", "setting": "UGT1A4", "value": 84, "unit": "%"}, {"measurement": "half-life", "setting": "[6]", "value": 2.38, "unit": "h"}, {"measurement": "CLH", "setting": "[7]", "value": 5, "unit": "µL/min/mg"}, {"measurement": "activity at 10 µM", "setting": "UGT1A3", "value": 79, "unit": "%"}, {"measurement": "logD", "setting": "[8]", "value": 1.95}, {"measurement": "fraction unbound", "setting": "[9]", "value": 0.077}, {"measurement": "Papp", "setting": "[10]", "value": 34.4, "unit": "×10⁻⁶ cm/s"}, {"measurement": "CL", "setting": "[11]", "value": "< 2.9", "unit": "µL/min/pmol"}, {"measurement": "half-life", "setting": "[12]", "value": "> 2.3", "unit": "h"}, {"measurement": "inhibition (INH)", "setting": "[13]", "value": "Not Active"}, {"measurement": "fraction unbound", "setting": "[14]", "value": 0.128}, {"measurement": "Retention_time", "setting": "[15]", "value": 8.9, "unit": "min"}, {"measurement": "microsomal CLint", "setting": "[16]", "value": "< 10", "unit": "µL/min/mg"}, {"measurement": "half-life", "setting": "[17]", "value": 1.87, "unit": "h"}, {"measurement": "inhibition (INH)", "setting": "[18]", "value": "Not Active"}, {"measurement": "CL", "setting": "[19]", "value": "< 5.8", "unit": "µL/min/pmol"}, {"measurement": "Retention_time", "setting": "[20]", "value": 9, "unit": "min"}, {"measurement": "Drug uptake", "setting": "[21]", "value": "Metabolite_Detected"}, {"measurement": "solubility kinetic", "setting": "[22]", "value": 210, "unit": "µM"}, {"measurement": "half-life", "setting": "[23]", "value": 2.37, "unit": "h"}, {"measurement": "activity at 10 µM", "setting": "UGT1A9", "value": 45, "unit": "%"}]}
